Test results: ChEMBL document CHEMBL5321284, “Discovery of a First-in-Class Degrader for the Lipid Kinase PIKfyve” (J Med Chem, 2023)
Active and inactive are the calls of the source. No cut-off for these calls is given here.

How the values were obtained:
[1] = molecular target: T1, von Hippel-Lindau disease tumor suppressor/1-phosphatidylinositol 3-phosphate 5-kinase (Homo sapiens) (UniProt Q9Y2I7+P40337); assay: PROTAC activity at VHL/PIKfyve in human 22RV1 cells assessed as downregulation of PIKfyve expression at 10 to 3000 nM measured after 24 hrs by immunoblot analysis; format: cell-based; conditions: dose 10-3000 nM
How it was run: (§1)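 22RV1, LNCaP or PC3 cells given increasing concentrations for 24 h; RIPA lysates immunoblotted for PIKfyve with GAPDH loading control, ECL detection.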

[2] = molecular target: T1, von Hippel-Lindau disease tumor suppressor/1-phosphatidylinositol 3-phosphate 5-kinase (Homo sapiens); assay: PROTAC activity at VHL/PIKfyve in human LNCaP cells assessed as downregulation of PIKfyve expression at 10 to 3000 nM measured after 24 hrs by immunoblot analysis; format: cell-based; conditions: dose 10-3000 nM; how it was run: as §1
[3] = molecular target: T1, von Hippel-Lindau disease tumor suppressor/1-phosphatidylinositol 3-phosphate 5-kinase (Homo sapiens); assay: PROTAC activity at VHL/PIKfyve in human PC-3 cells assessed as downregulation of PIKfyve expression at 10 to 3000 nM measured after 24 hrs by immunoblot analysis; format: cell-based; conditions: dose 10-3000 nM; how it was run: as §1
[4] = molecular target: T1, von Hippel-Lindau disease tumor suppressor/1-phosphatidylinositol 3-phosphate 5-kinase (Homo sapiens); assay: PROTAC activity at VHL/PIKfyve in human VCaP cells assessed as downregulation of PIKfyve expression at 300 nM measured after 4 hrs by TMT-labeled mass spectrometry; format: cell-based
How it was run: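 VCaP cells plated 3×10^6 per well overnight, then DMSO or 300 nM for 4 h; TMT-labeled quantitative global proteomics, mass-spec quantification of PIKfyve and lipid kinases.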

[5] = molecular target: T1, von Hippel-Lindau disease tumor suppressor/1-phosphatidylinositol 3-phosphate 5-kinase (Homo sapiens); assay: PROTAC activity at VHL/PIKfyve in human VCaP cells assessed as induction of PIKfyve degradation by measuring half life at 100 nM by immunoblot analysis; format: cell-based
[6] = molecular target: T1, von Hippel-Lindau disease tumor suppressor/1-phosphatidylinositol 3-phosphate 5-kinase (Homo sapiens); assay: PROTAC activity at VHL/PIKfyve in human VCaP cells assessed as maximal induction of PIKfyve degradation incubated for 24 hrs by immunoblot analysis relative to control; format: cell-based
How it was run: (§2)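 VCaP cells treated with increasing concentrations for 24 h; PIKfyve and GAPDH immunoblotted; percent remaining PIKfyve plotted to determine DC50 and Dmax.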

[7] = molecular target: T1, von Hippel-Lindau disease tumor suppressor/1-phosphatidylinositol 3-phosphate 5-kinase (Homo sapiens); assay: PROTAC activity at VHL/PIKfyve in human VCaP cells assessed as induction of PIKfyve degradation at 1 uM incubated for 24 hrs by immunoblot analysis; format: cell-based
How it was run: (§3)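 VCaP cells treated 24 h at 0.1 or 1.0 µM; percent PIKfyve degradation determined by immunoblotting.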

[8] = molecular target: T1, von Hippel-Lindau disease tumor suppressor/1-phosphatidylinositol 3-phosphate 5-kinase (Homo sapiens); assay: PROTAC activity at VHL/PIKfyve in human VCaP cells assessed as induction of PIKfyve degradation at 0.1 uM incubated for 24 hrs by immunoblot analysis; format: cell-based; how it was run: as §3
[9] = molecular target: T1, von Hippel-Lindau disease tumor suppressor/1-phosphatidylinositol 3-phosphate 5-kinase (Homo sapiens); assay: PROTAC activity at VHL/PIKfyve in human VCaP cells assessed as induction of PIKfyve degradation at 0.1 to 1 uM incubated for 24 hrs by immunoblot analysis; format: cell-based; conditions: dose 0.1-1 µM
How it was run: (§4)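 VCaP cells treated 24 h at 0.1 and 1 µM, with or without pretreatment by 1 µM bortezomib; PIKfyve and GAPDH immunoblotted.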

[10] = molecular target: T1, von Hippel-Lindau disease tumor suppressor/1-phosphatidylinositol 3-phosphate 5-kinase (Homo sapiens); assay: PROTAC activity at VHL/PIKfyve in human VCaP cells assessed as induction of PIKfyve degradation incubated for 24 hrs by immunoblot analysis; format: cell-based; how it was run: as §2
[11] = molecular target: T1, von Hippel-Lindau disease tumor suppressor/1-phosphatidylinositol 3-phosphate 5-kinase (Homo sapiens); assay: PROTAC activity at VHL/PIKfyve in human VCaP cells assessed as induction of PIKfyve degradation at 0.1 to 1 uM incubated for 24 hrs in presence of proteasome inhibitor, bortezomib by immunoblot analysis; format: cell-based; conditions: dose 0.1-1 µM; how it was run: as §4
[12] = molecular target: T1, von Hippel-Lindau disease tumor suppressor/1-phosphatidylinositol 3-phosphate 5-kinase (Homo sapiens); assay: PROTAC activity at VHL/PIKfyve in human VCaP cells assessed as induction of PIKfyve degradation at 0.1 to 0.3 uM incubated for 24 hrs in presence of PIKfyve inhibitor, apilimod by immunoblot analysis; format: cell-based; conditions: dose 0.1-0.3 µM
How it was run: (§5)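 VCaP cells given increasing concentrations of degrader with or without warhead 1 or VHL ligand VL285 for 24 h; immunoblot of PIKfyve and GAPDH.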

[13] = molecular target: T1, von Hippel-Lindau disease tumor suppressor/1-phosphatidylinositol 3-phosphate 5-kinase (Homo sapiens); assay: PROTAC activity at VHL/PIKfyve in human VCaP cells assessed as induction of PIKfyve degradation at 0.1 to 0.3 uM incubated for 24 hrs in presence of VHL ligand, VL285 by immunoblot analysis; format: cell-based; conditions: dose 0.1-0.3 µM; how it was run: as §5
DU-145 [14] = assay: Induction of massive cytoplasmic vacuolization in human RFP-labeled DU-145 cells incubated for 24 hrs; format: functional, cell-based; conditions: dose 100-3000 nM
How it was run: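 RFP-labeled DU145 cells treated 24 h (300 nM shown); vacuole area per cell quantified from images.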

PC-3 [15] = assay: Inhibition of autophagy in human PC-3 cells assessed as increase in LC3A/B expression incubated for 24 hrs by immunoblot analysis; format: functional, cell-based; conditions: dose 10-3000 nM
How it was run: (§6)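 22RV1, LNCaP or PC3 cells (5% CO2, 37 °C) exposed to increasing concentrations for 24 h; RIPA lysates with protease/phosphatase inhibitors, 4–12% Bis-Tris SDS-PAGE, PVDF, milk block, immunoblotted for PIKfyve and autophagy markers LC3A/B and p62, ECL detection.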

LNCaP [16] = assay: Inhibition of autophagy in human LNCaP cells assessed as increase in LC3A/B expression incubated for 24 hrs by immunoblot analysis; format: functional, cell-based; conditions: dose 10-3000 nM; how it was run: as §6
CWR22R [17] = assay: Inhibition of autophagy in human 22Rv1 cells assessed as increase in LC3A/B expression incubated for 24 hrs by immunoblot analysis; format: functional, cell-based; conditions: dose 10-3000 nM; how it was run: as §6
PC-3 [18] = assay: Inhibition of autophagy in human PC-3 cells assessed as increase in p62 expression incubated for 24 hrs by immunoblot analysis; format: functional, cell-based; conditions: dose 10-3000 nM; how it was run: as §6
LNCaP [19] = assay: Inhibition of autophagy in human LNCaP cells assessed as increase in p62 expression incubated for 24 hrs by immunoblot analysis; format: functional, cell-based; conditions: dose 10-3000 nM; how it was run: as §6
CWR22R [20] = assay: Inhibition of autophagy in human 22Rv1 cells assessed as increase in p62 expression incubated for 24 hrs by immunoblot analysis; format: functional, cell-based; conditions: dose 10-3000 nM; how it was run: as §6
VCaP [21] = assay: Antiproliferative activity against human VCaP cells assessed as inhibition of cell proliferation incubated for 24 hrs followed by culturing in compound-free medium for 2 weeks by crystal violet staining based analysis; format: functional
How it was run: (§7)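 VCaP cells exposed either 24 h then washed and chased 2 weeks in compound-free medium, or continuously for 2 weeks; long-term viability visualized by crystal violet staining; IC50 calculated for each condition.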

VCaP [22] = assay: Antiproliferative activity against human VCaP cells assessed as inhibition of cell proliferation incubated for 2 weeks by crystal violet staining based analysis; format: functional; conditions: 336 h; how it was run: as §7
VCaP [23] = assay: Antiproliferative activity against human VCaP cells assessed as inhibition of cell proliferation incubated for 4 hrs followed by culturing in compound-free medium for 2 weeks by crystal violet staining based analysis; format: functional
How it was run: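 VCaP cells treated 4 h, compound removed, then cultured 2 weeks in drug-free medium; long-term viability by crystal violet staining.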

[24] = molecular target: T1, von Hippel-Lindau disease tumor suppressor/1-phosphatidylinositol 3-phosphate 5-kinase (Homo sapiens); assay: PROTAC activity at VHL/PIKfyve in human VCaP cells assessed as induction of PIKfyve degradation at 300 nM incubated for 4 hrs followed by culturing in compound-free medium for 72 hrs by immunoblot analysis; format: cell-based
How it was run: (§8)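 VCaP cells treated 4 h, compounds removed, cultured 72 h in compound-free medium; whole cell lysates immunoblotted for PIKfyve, LC3A/B and GAPDH (RIPA lysis, 4–12% Bis-Tris gels, PVDF, ECL).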

VCaP [25] = assay: Inhibition of autophagy in human VCaP cells assessed as increase in LC3A/B expression at 300 nM incubated for 4 hrs followed by culturing in compound-free medium for 72 hrs by immunoblot analysis; format: functional, cell-based; how it was run: as §8
DU-145 [26] = assay: Induction of massive cytoplasmic vacuolization in human RFP-labeled DU-145 cells at 300 nM incubated for 4 hrs; format: functional, cell-based
Mus musculus = assay: In vivo induction of PIKfyve degradation in tumor of LTL-331R-xenografted CB17 mouse assessed as downregulation of PIKfyve expression at 4 to 10 mg/kg, ip for 4 days by western blot analysis; format: functional, organism-based; conditions: dose 4-10 mg/kg, time 4.0 day
How it was run: (§9)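 LTL-331R prostate cancer PDX; IP once daily for 3 days at 4 or 10 mg/kg in 5% DMSO/95% of 40% hydroxypropyl-β-cyclodextrin (freshly dissolved); tumors collected 24 h after last dose on day 4; whole tumor lysate immunoblotted for PIKfyve, LC3A/B, GAPDH, or TUNEL in situ cell death staining.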

LTL-331R [27] = assay: Antitumor activity against human LTL-331R xenografted in CB17 mouse assessed as induction of tumor cell death at 4 to 10 mg/kg, ip for 4 days by TUNEL assay; format: functional, organism-based; conditions: dose 4-10 mg/kg, time 4.0 day; how it was run: as §9
LTL-331R [28] = assay: Antitumor activity against human LTL-331R xenografted in CB17 mouse assessed as inhibition of tumor cell proliferation at 15 mg/kg, ip at 5 days on and 2 days off regimen for 17 days by digital caliper analysis; format: functional, organism-based; conditions: time 17.0 day
How it was run: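 LTL-331R PDX; once-daily IP dosing, 5 days on/2 days off for 17 days, vehicle 5% DMSO/95% of 40% hydroxypropyl-β-cyclodextrin; tumors measured at least twice weekly by caliper, volume (π/6)(L×W²); vehicle vs treated compared by two-tailed unpaired t test.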

T1 sequence (P40337 whole entry partner): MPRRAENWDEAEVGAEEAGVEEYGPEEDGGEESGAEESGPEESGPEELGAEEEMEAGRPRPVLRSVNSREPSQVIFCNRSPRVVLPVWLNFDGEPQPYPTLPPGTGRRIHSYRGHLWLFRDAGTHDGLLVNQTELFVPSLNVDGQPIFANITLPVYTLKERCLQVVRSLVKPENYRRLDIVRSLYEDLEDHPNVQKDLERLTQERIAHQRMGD
T1 sequence (Q9Y2I7 2-2098 limits assumed): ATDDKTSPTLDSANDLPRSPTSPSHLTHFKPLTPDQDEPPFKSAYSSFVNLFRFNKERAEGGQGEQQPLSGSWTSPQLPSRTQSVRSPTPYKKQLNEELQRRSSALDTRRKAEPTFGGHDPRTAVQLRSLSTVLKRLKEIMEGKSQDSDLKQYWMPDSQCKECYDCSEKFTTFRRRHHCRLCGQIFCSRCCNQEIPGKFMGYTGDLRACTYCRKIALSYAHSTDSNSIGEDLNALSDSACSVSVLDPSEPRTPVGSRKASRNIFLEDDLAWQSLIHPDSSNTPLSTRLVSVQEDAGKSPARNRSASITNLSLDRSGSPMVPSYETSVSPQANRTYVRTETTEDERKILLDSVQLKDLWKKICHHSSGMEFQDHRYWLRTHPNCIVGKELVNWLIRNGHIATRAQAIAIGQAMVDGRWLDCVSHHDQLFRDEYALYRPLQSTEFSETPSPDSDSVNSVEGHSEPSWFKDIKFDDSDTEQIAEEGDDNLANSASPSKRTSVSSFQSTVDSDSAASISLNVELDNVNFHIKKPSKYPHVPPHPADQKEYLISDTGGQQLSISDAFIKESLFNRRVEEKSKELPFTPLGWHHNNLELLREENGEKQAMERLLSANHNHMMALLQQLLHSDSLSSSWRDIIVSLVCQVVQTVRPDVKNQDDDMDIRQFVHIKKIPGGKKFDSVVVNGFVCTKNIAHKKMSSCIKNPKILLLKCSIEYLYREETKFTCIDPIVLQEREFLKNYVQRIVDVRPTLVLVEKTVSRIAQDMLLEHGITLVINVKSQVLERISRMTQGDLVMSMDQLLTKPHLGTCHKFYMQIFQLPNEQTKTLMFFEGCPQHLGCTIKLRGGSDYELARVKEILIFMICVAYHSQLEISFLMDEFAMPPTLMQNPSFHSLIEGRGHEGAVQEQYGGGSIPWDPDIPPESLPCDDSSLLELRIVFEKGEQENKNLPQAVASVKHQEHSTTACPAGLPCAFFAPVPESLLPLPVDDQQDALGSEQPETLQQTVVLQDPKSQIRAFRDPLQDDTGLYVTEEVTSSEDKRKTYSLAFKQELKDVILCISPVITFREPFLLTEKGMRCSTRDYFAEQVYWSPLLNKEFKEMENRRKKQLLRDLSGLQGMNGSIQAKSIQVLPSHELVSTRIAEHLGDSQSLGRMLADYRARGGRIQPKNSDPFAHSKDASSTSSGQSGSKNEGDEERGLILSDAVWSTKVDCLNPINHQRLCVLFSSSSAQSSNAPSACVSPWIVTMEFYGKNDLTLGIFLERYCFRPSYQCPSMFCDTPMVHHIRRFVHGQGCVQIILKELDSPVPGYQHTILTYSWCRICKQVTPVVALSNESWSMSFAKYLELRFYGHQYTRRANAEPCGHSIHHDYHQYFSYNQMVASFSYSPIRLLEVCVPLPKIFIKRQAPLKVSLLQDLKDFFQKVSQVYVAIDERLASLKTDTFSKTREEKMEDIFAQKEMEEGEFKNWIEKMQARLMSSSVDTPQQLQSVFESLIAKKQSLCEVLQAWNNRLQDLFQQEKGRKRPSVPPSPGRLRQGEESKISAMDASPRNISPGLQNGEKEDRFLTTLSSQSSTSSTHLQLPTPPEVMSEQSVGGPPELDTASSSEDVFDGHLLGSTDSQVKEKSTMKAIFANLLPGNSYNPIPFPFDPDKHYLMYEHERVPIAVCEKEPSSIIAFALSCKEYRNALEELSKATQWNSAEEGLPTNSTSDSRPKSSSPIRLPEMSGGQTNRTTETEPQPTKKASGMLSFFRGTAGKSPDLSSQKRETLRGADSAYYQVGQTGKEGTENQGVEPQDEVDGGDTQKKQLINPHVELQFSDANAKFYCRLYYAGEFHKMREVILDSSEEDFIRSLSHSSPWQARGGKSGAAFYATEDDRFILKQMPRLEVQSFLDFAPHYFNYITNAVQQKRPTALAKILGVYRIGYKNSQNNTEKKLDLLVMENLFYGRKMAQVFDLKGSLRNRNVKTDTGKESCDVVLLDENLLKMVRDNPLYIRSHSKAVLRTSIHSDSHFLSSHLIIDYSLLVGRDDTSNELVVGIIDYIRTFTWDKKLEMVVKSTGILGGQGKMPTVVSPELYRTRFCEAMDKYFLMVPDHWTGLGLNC

Cc1cccc(/C=N/Nc2cc(N3CCOCC3)nc(OCCc3ccc(NC(=O)CCCCC(=O)N[C@H](C(=O)N4C[C@H](O)C[C@H]4C(=O)NCc4ccc(-c5scnc5C)cc4)C(C)(C)C)cc3)n2)c1
Activity [1]: Active
Activity [2]: Active
Activity [3]: Active
Activity [4]: Active
T1/2 [5]: 1.5 h
Activity [6]: 97.9%
Activity [7]: 91%
Activity [8]: 97%
Activity [9]: Active
Activity [10]: Dose-Dependent Effect
Activity [11]: inactive
Activity [12]: inactive
Activity [13]: inactive
Activity (DU-145 [14]): Dose-Dependent Effect
inhibition (PC-3 [15]): Dose-Dependent Effect
inhibition (LNCaP [16]): Dose-Dependent Effect
inhibition (CWR22R [17]): Dose-Dependent Effect
inhibition (PC-3 [18]): Dose-Dependent Effect
inhibition (LNCaP [19]): Dose-Dependent Effect
inhibition (CWR22R [20]): Dose-Dependent Effect
IC50 (VCaP [21]): 522 nM
IC50 (VCaP [22]): 55.9 nM
IC50 (VCaP [23]): 1200 nM
Activity [24]: Active
inhibition (VCaP [25]): Active
Activity (DU-145 [26]): Active
Activity (Mus musculus): Active
Activity (LTL-331R [27]): Active
Activity (LTL-331R [28]): Active
